Experimental data: ChEMBL document CHEMBL1144571, “ABP688, a novel selective and high affinity ligand for the labeling of mGlu5 receptors: identification, in vitro pharmacology, pharmacokinetic and biodistribution studies” (Bioorg Med Chem, 2007)
pIC50, pKd, pKi: −log10 of the molar value. Blank lines part the entries; values can stand above or below the compound they belong to. The source made the active and inactive calls.

How the values were obtained:
[1] = molecular target: T1, Metabotropic glutamate receptor 5 (Rattus norvegicus, UniProt P31424); assay: Displacement of [3H]ABP688 from mGluR5 in rat brain membrane; assay type: cell membranes
[2] = molecular target: T2, Metabotropic glutamate receptor 5 (Homo sapiens, UniProt P41594); assay: Displacement of [3H]ABP688 from human mGluR5 receptor expressed in L (tk-) cells; assay type: cell-based
[3] = molecular target: T2, Metabotropic glutamate receptor 5; assay: Displacement of [3H]M-MPEP from human mGluR5 receptor expressed in L (tk-) cells; assay type: cell-based
How it was run: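 Membranes from L(tk-) cells expressing recombinant human mGluR5, incubated with 2 nM [3H]-M-MPEP over a range of competitor concentrations. Non-specific binding was taken with 1 µM unlabeled M-MPEP. Readout is percent specific binding.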

[4] = molecular target: T2, Metabotropic glutamate receptor 5; assay: Activity at human recombinant mGluR5 expressed in L(tk-) cells assessed as inhibition of quisqualate-induced phosphoinositol accumulation; assay type: functional, cell-based
[5] = molecular target: T2, Metabotropic glutamate receptor 5; assay: Activity at human recombinant mGluR5 expressed in L(tk-) cells assessed as inhibition of glutamate-induced calcium release; assay type: functional, cell-based
[6] = molecular target: Metabotropic glutamate receptor 1 (Homo sapiens) (UniProt Q13255); assay: Activity at human recombinant mGluR1 expressed in L(tk-) cells assessed as inhibition of quisqualate-induced phosphoinositol accumulation at 10 uM; assay type: functional, cell-based
How it was run: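 Inhibition of quisqualate (40 µM)-stimulated PI accumulation in hmGluR1-expressing cells cultured in glutamate-free DMEM (2 mM L-glutamine, proline, 10% dialyzed FCS, geneticin). Percent control ± SD, n = 3 independent determinations, each in triplicate.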

[7] = molecular target: Metabotropic glutamate receptor 1 (Homo sapiens) (UniProt Q13255); assay: Activity at human recombinant mGluR1 expressed in L(tk-) cells assessed as basal phosphoinositol level
[8] = test system: Plasma; assay: Drug distribution in rat plasma; assay type: ADME, cell-free
How it was run: (§1)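 Fresh heparinized rat or human blood spiked with [3H]ABP688 (5–500,000 pg/mL) at 37 °C. Plasma separated by centrifugation (1500g, 10 min, 37 °C), total radioactivity counted in plasma and blood, hematocrit measured (n = 3). Plasma fraction fP (%) = (Cp/Cb)·(1−H)·100.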

[9] = test system: Plasma; assay: Drug distribution in human plasma; assay type: ADME, cell-free; how it was run: as §1
[10] = Protein binding in rat plasma as percentage unbound; assay type: ADME, cell-free
How it was run: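 Rat or human plasma spiked with [3H]ABP688 (50–500,000 pg/mL) and ultrafiltered at 37 °C through a 30 kDa cut-off device. Radioactivity in ultrafiltrate (Cu) and in sample before filtration (Cp) counted by liquid scintillation; fu (%) = Cu/Cp·100.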

[11] = Metabolic stability assessed as intrinsic clearance in Sprague-Dawley rat liver microsomes; assay type: ADME, Microsome
How it was run: (§2)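 Pooled liver microsomes (male Sprague-Dawley rat; mixed-gender Caucasian human), 0.2 mg protein/mL, incubated with [3H]ABP688 (0.92 µmol/L) for 40 min at 37 °C in 0.1 M sodium phosphate pH 7.4 containing 4 mM UDPGA, 1 mM β-NADPH and 5 mM MgCl2. Parent depletion tracked by on-line radio-HPLC; intrinsic clearance from parent kinetics.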

[12] = Ratio of drug levels in brain to plasma in Wistar rat at 4 ug/kg, iv; assay type: ADME, organism-based; details: brain and plasma, 0.004 mg/kg
How it was run: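 Male Wistar rats (220–250 g) given 4 µg/kg [³H]ABP688 iv into the surgically exposed femoral vein under slight isoflurane anaesthesia, in EtOH/glucose 5% (1:99 v/v) at 1 mL/kg. Groups of n = 3 per sampling time over about 2.5 h. Plasma and brain were taken. Total radioactivity was read by liquid scintillation, and parent compound by LC-RID with unlabelled internal standard. Values are means ± SD.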

[13] = Volume of distribution in Wistar rat at 4 ug/kg, iv; assay type: ADME, organism-based; details: in vivo, 0.004 mg/kg, read-out: Vss
How it was run: (§3)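 Male Wistar rats (220–250 g) given 4 µg/kg [3H]ABP688 in EtOH/5% glucose (1:99), 1 mL/kg, into the exposed femoral vein under light isoflurane. n = 3 per time point; plasma and tissues collected, total radioactivity by scintillation, parent by LC-radiodetection with unlabeled internal standard. Bi-exponential compartmental PK analysis.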

[14] = Metabolic stability assessed as intrinsic clearance in human liver microsomes; assay type: ADME, Microsome; how it was run: as §2
[15] = molecular target: T1, Metabotropic glutamate receptor 5; assay: Binding affinity at mGluR5 in rat brain membrane; assay type: cell membranes
How it was run: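 Rat whole-brain membranes in Na-HEPES buffer (110 mM NaCl, 1.2 mM MgCl2, 5 mM KCl, 2.5 mM CaCl2), pH 8.0. Competition against fixed 1.5 nM [3H]ABP688, equilibrated 60 min at 37 °C, then filtered on glass-fibre and counted by liquid scintillation, in triplicate. Ki derived by Cheng–Prusoff from non-linear curve fits.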

[16] = test system: Brain; assay: Drug level in Wistar rat brain at 4 ug/kg, iv after 5 mins; assay type: ADME, organism-based; details: in vivo, 0.004 mg/kg; how it was run: as §3
[17] = test system: Rattus norvegicus; assay: Drug uptake in Wistar rat at 4 ug/kg, iv; assay type: ADME, organism-based; details: in vivo, 0.004 mg/kg; how it was run: as §3
[18] = test system: Brain; assay: Drug uptake in Wistar rat brain at 4 µg/kg, iv; details: in vivo

T2 sequence (P41594 whole entry): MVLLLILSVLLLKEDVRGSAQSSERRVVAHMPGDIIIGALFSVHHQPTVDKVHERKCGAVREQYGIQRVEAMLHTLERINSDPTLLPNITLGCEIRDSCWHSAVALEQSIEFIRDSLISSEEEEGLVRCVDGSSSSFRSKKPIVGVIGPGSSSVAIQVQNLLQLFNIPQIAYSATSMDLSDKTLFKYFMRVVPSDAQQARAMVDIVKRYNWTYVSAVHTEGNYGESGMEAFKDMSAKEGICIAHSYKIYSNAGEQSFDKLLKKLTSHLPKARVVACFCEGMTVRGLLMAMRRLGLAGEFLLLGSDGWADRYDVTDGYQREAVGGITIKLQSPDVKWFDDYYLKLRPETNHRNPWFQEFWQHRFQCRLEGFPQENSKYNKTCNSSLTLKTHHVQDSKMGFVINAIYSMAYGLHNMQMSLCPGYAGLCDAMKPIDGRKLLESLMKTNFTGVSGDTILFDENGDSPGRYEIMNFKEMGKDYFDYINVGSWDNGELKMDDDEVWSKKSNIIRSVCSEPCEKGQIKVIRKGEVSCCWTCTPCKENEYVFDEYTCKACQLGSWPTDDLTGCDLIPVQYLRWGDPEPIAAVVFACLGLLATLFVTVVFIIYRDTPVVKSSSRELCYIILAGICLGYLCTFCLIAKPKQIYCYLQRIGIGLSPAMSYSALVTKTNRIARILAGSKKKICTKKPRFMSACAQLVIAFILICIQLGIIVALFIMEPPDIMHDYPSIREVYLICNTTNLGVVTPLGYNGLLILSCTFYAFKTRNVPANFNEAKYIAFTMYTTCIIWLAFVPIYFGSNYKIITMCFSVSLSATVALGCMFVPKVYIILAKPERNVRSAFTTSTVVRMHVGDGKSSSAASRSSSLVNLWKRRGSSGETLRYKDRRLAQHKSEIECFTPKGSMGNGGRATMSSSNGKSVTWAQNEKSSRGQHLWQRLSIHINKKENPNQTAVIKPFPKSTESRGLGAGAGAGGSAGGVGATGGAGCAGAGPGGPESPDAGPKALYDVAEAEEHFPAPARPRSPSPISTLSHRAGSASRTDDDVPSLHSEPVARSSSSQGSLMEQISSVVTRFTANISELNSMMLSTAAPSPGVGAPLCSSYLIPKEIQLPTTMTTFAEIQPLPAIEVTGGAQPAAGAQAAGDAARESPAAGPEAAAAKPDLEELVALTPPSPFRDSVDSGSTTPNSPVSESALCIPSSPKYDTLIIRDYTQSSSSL
T1 sequence (P31424 whole entry): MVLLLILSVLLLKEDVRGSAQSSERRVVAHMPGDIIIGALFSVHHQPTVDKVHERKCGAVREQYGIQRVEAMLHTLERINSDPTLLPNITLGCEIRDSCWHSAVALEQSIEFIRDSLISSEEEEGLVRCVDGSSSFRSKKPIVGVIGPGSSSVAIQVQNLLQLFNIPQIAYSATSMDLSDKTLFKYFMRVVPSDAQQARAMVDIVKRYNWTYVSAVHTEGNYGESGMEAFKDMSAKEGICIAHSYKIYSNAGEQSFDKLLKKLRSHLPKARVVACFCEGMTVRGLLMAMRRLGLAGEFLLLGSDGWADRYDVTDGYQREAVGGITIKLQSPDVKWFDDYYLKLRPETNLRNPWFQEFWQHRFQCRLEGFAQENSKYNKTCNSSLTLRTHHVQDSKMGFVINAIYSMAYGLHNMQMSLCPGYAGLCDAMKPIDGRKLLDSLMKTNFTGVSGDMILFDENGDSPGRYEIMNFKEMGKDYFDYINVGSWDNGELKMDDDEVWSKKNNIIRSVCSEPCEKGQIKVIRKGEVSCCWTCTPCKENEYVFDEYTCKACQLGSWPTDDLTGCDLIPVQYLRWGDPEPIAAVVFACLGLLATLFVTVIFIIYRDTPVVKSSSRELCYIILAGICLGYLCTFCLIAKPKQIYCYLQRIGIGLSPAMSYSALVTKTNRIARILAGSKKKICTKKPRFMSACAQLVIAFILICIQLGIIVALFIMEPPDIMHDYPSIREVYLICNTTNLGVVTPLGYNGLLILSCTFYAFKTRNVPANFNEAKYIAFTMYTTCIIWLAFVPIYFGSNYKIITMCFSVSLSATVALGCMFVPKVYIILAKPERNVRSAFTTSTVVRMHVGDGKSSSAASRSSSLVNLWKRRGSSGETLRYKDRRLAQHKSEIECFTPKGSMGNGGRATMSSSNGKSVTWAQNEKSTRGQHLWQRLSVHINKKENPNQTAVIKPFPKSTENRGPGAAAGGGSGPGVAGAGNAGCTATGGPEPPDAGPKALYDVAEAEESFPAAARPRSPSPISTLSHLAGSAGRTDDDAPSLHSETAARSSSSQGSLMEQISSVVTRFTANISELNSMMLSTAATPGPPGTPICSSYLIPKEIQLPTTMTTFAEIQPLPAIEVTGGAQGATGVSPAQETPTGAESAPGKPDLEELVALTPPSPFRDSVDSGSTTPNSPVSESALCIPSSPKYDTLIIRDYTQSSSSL
Chain of Metabotropic glutamate receptor 1 (Homo sapiens) (Q13255 19-1194 limits assumed): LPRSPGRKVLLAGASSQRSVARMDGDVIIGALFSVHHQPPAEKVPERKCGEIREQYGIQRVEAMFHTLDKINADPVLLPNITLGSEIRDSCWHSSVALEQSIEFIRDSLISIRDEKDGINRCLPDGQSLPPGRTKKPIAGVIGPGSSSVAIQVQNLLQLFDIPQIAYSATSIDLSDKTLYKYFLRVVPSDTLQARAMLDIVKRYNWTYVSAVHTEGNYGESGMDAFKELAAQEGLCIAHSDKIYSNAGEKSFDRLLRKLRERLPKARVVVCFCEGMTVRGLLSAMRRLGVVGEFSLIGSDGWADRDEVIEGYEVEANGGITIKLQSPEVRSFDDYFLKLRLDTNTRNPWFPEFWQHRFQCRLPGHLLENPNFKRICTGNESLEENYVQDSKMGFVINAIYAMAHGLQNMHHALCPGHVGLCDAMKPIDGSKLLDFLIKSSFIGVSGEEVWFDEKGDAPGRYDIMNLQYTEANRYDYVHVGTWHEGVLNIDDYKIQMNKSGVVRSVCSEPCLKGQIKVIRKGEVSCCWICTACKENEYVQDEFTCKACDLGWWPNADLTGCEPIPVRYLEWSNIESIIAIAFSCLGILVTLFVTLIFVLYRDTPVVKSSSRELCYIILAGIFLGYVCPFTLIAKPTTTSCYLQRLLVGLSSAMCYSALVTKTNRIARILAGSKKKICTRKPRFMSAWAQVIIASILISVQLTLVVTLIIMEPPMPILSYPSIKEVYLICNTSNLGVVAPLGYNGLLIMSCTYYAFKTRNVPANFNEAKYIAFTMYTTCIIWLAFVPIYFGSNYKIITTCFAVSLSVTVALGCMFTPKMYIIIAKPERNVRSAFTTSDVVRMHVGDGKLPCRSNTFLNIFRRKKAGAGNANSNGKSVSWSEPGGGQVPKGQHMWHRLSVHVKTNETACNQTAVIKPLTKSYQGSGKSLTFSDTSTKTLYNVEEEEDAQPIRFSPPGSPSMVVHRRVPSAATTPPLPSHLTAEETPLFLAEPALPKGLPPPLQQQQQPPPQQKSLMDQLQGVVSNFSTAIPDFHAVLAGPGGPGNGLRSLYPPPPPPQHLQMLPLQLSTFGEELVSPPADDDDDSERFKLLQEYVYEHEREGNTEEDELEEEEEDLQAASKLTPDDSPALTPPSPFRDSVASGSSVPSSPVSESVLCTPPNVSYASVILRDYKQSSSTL

SMILES: COc1cccc(C#Cc2cccc(C)n2)c1 [M-MPEP]
pKi [1]: 7.96

pKi [1]: < 5.00
pKi [2]: < 4.00
SMILES: CCOC(=O)[C@]12CC1/C(=N\O)c1ccccc1O2 (some centres not stated) [CPCCOET]

pKi [1]: 8.74
pIC50 [3]: 8.15
pKi [3]: 8.46
pKi [2]: 8.77
pIC50 [4]: 8.62
pIC50 [5]: 8.64
Activity [6]: inactive
Activity [7]: inactive
SMILES: CO/N=C1/C=C(C#Cc2cccc(C)n2)CCC1

Activity [8]: 76%
Activity [9]: 92%
fraction unbound [10]: 0.068
microsomal CLint [11]: 150 µL/min/mg
Kp [12]: 20
Vd [13]: 11 L/kg
microsomal CLint [14]: 150 µL/min/mg
pKd [15]: 8.64
Activity [16]: 21 pmol/g
Drug uptake [17]: 21 %ID
Drug uptake [18]: 0.8 %ID
SMILES: [3H]C([3H])([3H])O/N=C1/C=C(C#Cc2cccc(C)n2)CCC1
